Experiment [1] concerns Receptor-type tyrosine-protein kinase FLT3 (Homo sapiens), P36888 [K663Q]. The experiment can be described thus: Inhibition of T7 bacteriophage fused human FLT3 K663Q mutant at 10 uM by KINOMEscan analysis relative to control.
For experiment [2], the target named is Cyclin-dependent kinase-like 5 (Homo sapiens) (UniProt O76039). As to the kind of experiment: Inhibition of T7 bacteriophage fused human CDKL5 at 10 uM by KINOMEscan analysis relative to control.
Experiment [3] concerns the target Serine/threonine-protein kinase PAK 6 (Homo sapiens) (UniProt Q9NQU5). As to the kind of experiment: Inhibition of T7 bacteriophage fused human PAK6 at 10 uM by KINOMEscan analysis relative to control.
Experiment [4] deals with Mitogen-activated protein kinase kinase kinase kinase 1 (Homo sapiens) (UniProt Q92918). As to the kind of experiment: Inhibition of T7 bacteriophage fused human HPK1 at 10 uM by KINOMEscan analysis relative to control.
The target in experiment [5] is Rhodopsin kinase GRK7 (Homo sapiens) (UniProt Q8WTQ7). As to the kind of experiment: Inhibition of T7 bacteriophage fused human GRK7 at 10 uM by KINOMEscan analysis relative to control.
For experiment [6], the target named is Ephrin type-A receptor 8 (Homo sapiens) (UniProt P29322). The experiment can be described thus: Inhibition of T7 bacteriophage fused human EPHA8 at 10 uM by KINOMEscan analysis relative to control; values are per cent of control.
Experiment [7] has as its target Cytoplasmic tyrosine-protein kinase BMX (Homo sapiens) (UniProt P51813). The experiment can be described thus: Inhibition of T7 bacteriophage fused human BMX at 10 uM by KINOMEscan analysis relative to control.
Experiment [8] concerns the target Serine/threonine-protein kinase B-raf (Homo sapiens) (UniProt P15056). As to the kind of experiment: Inhibition of T7 bacteriophage fused human BRAF at 10 uM by KINOMEscan analysis relative to control.
Experiment [9] has as its system Phosphatidylinositol 4,5-bisphosphate 3-kinase catalytic subunit alpha isoform (Homo sapiens), P42336 [Q546K]. As to the kind of experiment: Inhibition of T7 bacteriophage fused human PIK3CA Q546K mutant at 10 uM by KINOMEscan analysis relative to control.
The target in experiment [10] is Serine/threonine-protein kinase N2 (Homo sapiens) (UniProt Q16513). The experiment can be described thus: Inhibition of T7 bacteriophage fused human PKN2 at 10 uM by KINOMEscan analysis relative to control.
Experiment [11] addresses Serine/threonine-protein kinase TNNI3K (Homo sapiens) (UniProt Q59H18). As to the kind of experiment: Inhibition of T7 bacteriophage fused human TNNI3K at 10 uM by KINOMEscan analysis relative to control.
For experiment [12], the system named is Tyrosine-protein kinase ABL1 (Homo sapiens), P00519 [F317L]. As to the kind of experiment: Inhibition of T7 bacteriophage fused human nonphosphorylated ABL1 F317L mutant at 10 uM by KINOMEscan analysis relative to control.
Experiment [13] concerns the target Serine/threonine-protein kinase PAK 4 (Homo sapiens) (UniProt O96013). The experiment can be described thus: Inhibition of T7 bacteriophage fused human PAK4 at 10 uM by KINOMEscan analysis relative to control.
Experiment [14] concerns the target Calcium/calmodulin-dependent protein kinase type II subunit gamma (Homo sapiens) (UniProt Q13555). The experiment can be described thus: Inhibition of T7 bacteriophage fused human CAMK2G at 10 uM by KINOMEscan analysis relative to control.
In experiment [15] the target is Serine/threonine-protein kinase SBK1 (Homo sapiens) (UniProt Q52WX2). The experiment can be described thus: Inhibition of T7 bacteriophage fused human SBK1 at 10 uM by KINOMEscan analysis relative to control.
Experiment [16] addresses Mitogen-activated protein kinase kinase kinase 4 (Homo sapiens) (UniProt Q9Y6R4). As to the kind of experiment: Inhibition of T7 bacteriophage fused human MAP3K4 at 10 uM by KINOMEscan analysis relative to control.
Experiment [17] relates to Receptor-type tyrosine-protein kinase FLT3 (Homo sapiens), P36888 [D835H]. As to the kind of experiment: Inhibition of T7 bacteriophage fused human FLT3 D835H mutant at 10 uM by KINOMEscan analysis relative to control.
Experiment [18] has as its target Receptor-interacting serine/threonine-protein kinase 1 (Homo sapiens) (UniProt Q13546). As to the kind of experiment: Inhibition of T7 bacteriophage fused human RIPK1 at 10 uM by KINOMEscan analysis relative to control.
The target in experiment [19] is Mitogen-activated protein kinase kinase kinase 10 (Homo sapiens) (UniProt Q02779). As to the kind of experiment: Inhibition of T7 bacteriophage fused human MLK2 at 10 uM by KINOMEscan analysis relative to control.
Experiment [20] deals with Proto-oncogene tyrosine-protein kinase receptor Ret (Homo sapiens), P07949 [V804L]. The experiment can be described thus: Inhibition of T7 bacteriophage fused human RET V804L mutant at 10 uM by KINOMEscan analysis relative to control.
The target in experiment [21] is Serine/threonine-protein kinase 17A (Homo sapiens) (UniProt Q9UEE5). As to the kind of experiment: Inhibition of T7 bacteriophage fused human DRAK1 at 10 uM by KINOMEscan analysis relative to control.
Experiment [22] addresses Serine/threonine-protein kinase PLK2 (Homo sapiens) (UniProt Q9NYY3). The experiment can be described thus: Inhibition of T7 bacteriophage fused human PLK2 at 10 uM by KINOMEscan analysis relative to control.
For experiment [23], the target named is Ephrin type-A receptor 4 (Homo sapiens) (UniProt P54764). As to the kind of experiment: Inhibition of T7 bacteriophage fused human EPHA4 at 10 uM by KINOMEscan analysis relative to control.
For experiment [24], the target named is Calcium/calmodulin-dependent protein kinase type IV (Homo sapiens) (UniProt Q16566). The experiment can be described thus: Inhibition of T7 bacteriophage fused human CAMK4 at 10 uM by KINOMEscan analysis relative to control.
Experiment [25] has as its target Phosphatidylinositol 4-phosphate 5-kinase type-1 alpha (Homo sapiens) (UniProt Q99755). The experiment can be described thus: Inhibition of T7 bacteriophage fused human PIP5K1A at 10 uM by KINOMEscan analysis relative to control.
Experiment [26] deals with Serine/threonine-protein kinase D2 (Homo sapiens) (UniProt Q9BZL6). The experiment can be described thus: Inhibition of T7 bacteriophage fused human PRKD2 at 10 uM by KINOMEscan analysis relative to control.
Experiment [27] has as its target Ribosomal protein S6 kinase alpha-1 (Homo sapiens) (UniProt Q15418). As to the kind of experiment: Inhibition of RSK1 domain1 Activation Loop labeling site in human HEL cell lysate at 10 uM by KiNativ profiling analysis relative to control. The class given is subcellular.
The target in experiment [28] is Leucine-rich repeat serine/threonine-protein kinase 2 (Homo sapiens) (UniProt Q5S007). The experiment can be described thus: Inhibition of wildtype GFP-tagged LRRK2 phosphorylation at Ser935 residue (unknown origin) transfected in HEK293 cells upto 3 uM incubated for 90 mins by immunoblot analysis. The class given is cell-based.
Experiment [29] has as its system Leucine-rich repeat serine/threonine-protein kinase 2 (Homo sapiens), Q5S007 [A2016T]. The experiment can be described thus: Inhibition of drug-resistant GFP-tagged LRRK2 A2016T mutant phosphorylation at Ser910 residue (unknown origin) transfected in HEK293 cells upto 3 uM incubated for 90 mins by immunoblot analysis. The class given is cell-based. Put shortly:
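HEK293 cells stably expressing GFP-LRRK2 variants, grown in DMEM with 10% FBS, 2 mM glutamine and penicillin/streptomycin. Compound added from DMSO stock (final DMSO ≤1%) at increasing concentrations for 90 min, DMSO control. Cells were PBS-washed and lysed in Triton X-100 lysis buffer. Lysates were run on 8% SDS-PAGE and immunoblotted with rabbit monoclonals against pSer910, pSer935 and total LRRK2.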

Calls of active or inactive are those of the source. The calls are words filed in the database; no cut-off is given here.

The values that follow come from ChEMBL document CHEMBL5678810.

Broadly, the inhibition is the drop in the measured response relative to a control, in per cent. A word on the residual activity: it is the share of the control activity or signal that is left under treatment. Low values mean a large loss of activity, high ones a small loss of activity.

Sequence of Tyrosine-protein kinase ABL1 (Homo sapiens), P00519 [F317L] (P00519 whole entry F317L, the tested form may be a part): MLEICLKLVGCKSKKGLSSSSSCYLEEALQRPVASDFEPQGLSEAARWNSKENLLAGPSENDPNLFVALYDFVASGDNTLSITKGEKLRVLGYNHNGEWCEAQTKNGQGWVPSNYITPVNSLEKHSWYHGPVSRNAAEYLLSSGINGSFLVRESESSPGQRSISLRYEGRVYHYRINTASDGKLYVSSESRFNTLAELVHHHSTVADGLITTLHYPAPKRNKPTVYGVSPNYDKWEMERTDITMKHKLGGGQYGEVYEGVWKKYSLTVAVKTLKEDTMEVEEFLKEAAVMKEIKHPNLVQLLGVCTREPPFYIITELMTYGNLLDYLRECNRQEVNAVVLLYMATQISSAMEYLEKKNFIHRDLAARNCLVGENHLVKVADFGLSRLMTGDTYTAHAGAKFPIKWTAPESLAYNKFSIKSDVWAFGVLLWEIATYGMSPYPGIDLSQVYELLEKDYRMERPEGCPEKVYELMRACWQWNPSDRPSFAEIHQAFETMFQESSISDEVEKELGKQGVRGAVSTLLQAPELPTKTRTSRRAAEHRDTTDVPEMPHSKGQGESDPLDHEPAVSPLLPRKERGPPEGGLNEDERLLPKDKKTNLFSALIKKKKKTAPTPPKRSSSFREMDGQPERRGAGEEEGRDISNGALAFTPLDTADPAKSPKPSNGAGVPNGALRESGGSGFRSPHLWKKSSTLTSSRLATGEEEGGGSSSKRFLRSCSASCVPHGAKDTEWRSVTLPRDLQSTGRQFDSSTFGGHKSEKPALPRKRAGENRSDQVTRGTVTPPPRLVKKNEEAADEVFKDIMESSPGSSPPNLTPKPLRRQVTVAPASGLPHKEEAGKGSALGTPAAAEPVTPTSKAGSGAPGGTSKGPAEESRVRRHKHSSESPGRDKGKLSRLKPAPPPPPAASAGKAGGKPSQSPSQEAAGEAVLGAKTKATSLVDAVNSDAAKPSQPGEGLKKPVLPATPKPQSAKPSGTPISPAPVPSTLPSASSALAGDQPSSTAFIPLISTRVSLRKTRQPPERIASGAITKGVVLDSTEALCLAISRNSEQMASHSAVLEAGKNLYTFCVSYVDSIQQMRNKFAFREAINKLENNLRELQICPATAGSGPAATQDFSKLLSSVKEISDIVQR
Sequence of Serine/threonine-protein kinase PLK2 (Homo sapiens) (Q9NYY3 whole entry, looked up, the tested form may be a part): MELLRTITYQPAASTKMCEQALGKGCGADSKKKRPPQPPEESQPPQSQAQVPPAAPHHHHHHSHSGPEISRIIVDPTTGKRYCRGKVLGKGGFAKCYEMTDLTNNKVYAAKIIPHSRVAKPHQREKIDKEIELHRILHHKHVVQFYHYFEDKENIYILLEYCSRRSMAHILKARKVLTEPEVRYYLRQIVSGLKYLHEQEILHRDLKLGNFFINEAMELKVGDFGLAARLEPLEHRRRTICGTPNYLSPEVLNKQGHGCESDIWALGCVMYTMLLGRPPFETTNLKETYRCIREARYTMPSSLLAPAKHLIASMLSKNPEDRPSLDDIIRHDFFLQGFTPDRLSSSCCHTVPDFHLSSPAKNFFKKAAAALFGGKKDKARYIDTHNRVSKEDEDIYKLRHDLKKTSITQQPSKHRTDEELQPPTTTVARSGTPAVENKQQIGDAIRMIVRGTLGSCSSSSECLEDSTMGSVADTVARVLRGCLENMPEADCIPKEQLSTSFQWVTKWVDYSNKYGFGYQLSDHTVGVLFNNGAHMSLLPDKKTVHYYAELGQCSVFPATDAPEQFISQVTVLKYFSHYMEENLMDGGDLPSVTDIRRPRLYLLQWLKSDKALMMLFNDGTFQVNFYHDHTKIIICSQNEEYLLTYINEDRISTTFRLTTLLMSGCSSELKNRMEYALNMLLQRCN
Sequence of Phosphatidylinositol 4,5-bisphosphate 3-kinase catalytic subunit alpha isoform (Homo sapiens), P42336 [Q546K] (P42336 whole entry Q546K, the tested form may be a part, canonical isoform): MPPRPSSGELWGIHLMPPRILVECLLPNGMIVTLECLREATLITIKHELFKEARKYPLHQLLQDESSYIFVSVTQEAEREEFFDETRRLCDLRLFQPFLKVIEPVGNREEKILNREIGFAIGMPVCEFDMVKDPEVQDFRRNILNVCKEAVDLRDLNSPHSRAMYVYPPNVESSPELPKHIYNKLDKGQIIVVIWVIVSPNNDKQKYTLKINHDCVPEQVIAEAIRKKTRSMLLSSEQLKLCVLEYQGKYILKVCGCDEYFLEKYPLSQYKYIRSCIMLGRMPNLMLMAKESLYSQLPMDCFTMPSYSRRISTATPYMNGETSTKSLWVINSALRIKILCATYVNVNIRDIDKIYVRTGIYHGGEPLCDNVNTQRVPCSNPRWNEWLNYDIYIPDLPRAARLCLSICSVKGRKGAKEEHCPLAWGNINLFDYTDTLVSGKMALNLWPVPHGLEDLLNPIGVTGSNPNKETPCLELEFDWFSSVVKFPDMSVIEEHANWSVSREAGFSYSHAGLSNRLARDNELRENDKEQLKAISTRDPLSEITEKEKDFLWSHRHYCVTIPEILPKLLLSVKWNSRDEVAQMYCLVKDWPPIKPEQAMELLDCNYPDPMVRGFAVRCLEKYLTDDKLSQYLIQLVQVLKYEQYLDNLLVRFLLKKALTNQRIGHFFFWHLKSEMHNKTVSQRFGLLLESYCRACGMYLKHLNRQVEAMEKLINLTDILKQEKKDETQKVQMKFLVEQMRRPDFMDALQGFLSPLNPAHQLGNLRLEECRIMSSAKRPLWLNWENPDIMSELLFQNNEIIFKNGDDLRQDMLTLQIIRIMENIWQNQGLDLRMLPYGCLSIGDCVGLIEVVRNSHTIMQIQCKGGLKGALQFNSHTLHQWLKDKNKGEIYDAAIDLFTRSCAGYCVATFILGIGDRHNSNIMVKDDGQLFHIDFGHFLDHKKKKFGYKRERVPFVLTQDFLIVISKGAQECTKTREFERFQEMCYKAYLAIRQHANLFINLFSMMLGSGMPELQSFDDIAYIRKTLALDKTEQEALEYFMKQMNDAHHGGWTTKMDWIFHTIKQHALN
Sequence of Ribosomal protein S6 kinase alpha-1 (Homo sapiens) (Q15418 whole entry, the tested form may be a part): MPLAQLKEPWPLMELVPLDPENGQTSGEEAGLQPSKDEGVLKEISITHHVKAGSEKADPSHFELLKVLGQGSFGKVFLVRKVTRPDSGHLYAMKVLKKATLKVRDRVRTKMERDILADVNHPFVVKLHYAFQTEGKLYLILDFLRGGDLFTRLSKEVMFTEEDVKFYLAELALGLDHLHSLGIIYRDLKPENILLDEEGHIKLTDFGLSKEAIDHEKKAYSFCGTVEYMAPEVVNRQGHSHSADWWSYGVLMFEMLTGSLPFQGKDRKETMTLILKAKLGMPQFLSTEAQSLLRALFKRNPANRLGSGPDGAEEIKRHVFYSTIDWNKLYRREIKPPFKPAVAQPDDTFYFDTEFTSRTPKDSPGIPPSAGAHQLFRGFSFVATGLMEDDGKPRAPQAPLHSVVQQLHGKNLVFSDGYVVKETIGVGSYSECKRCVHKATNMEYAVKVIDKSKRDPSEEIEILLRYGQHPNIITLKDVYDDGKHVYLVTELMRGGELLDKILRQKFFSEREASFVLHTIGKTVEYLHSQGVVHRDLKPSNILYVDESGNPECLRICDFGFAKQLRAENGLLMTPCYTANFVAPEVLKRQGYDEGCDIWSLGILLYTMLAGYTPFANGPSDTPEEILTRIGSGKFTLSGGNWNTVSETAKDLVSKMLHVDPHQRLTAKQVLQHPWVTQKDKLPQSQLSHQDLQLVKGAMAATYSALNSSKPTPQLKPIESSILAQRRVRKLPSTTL
Sequence of Cytoplasmic tyrosine-protein kinase BMX (Homo sapiens) (P51813 whole entry, the tested form may be a part): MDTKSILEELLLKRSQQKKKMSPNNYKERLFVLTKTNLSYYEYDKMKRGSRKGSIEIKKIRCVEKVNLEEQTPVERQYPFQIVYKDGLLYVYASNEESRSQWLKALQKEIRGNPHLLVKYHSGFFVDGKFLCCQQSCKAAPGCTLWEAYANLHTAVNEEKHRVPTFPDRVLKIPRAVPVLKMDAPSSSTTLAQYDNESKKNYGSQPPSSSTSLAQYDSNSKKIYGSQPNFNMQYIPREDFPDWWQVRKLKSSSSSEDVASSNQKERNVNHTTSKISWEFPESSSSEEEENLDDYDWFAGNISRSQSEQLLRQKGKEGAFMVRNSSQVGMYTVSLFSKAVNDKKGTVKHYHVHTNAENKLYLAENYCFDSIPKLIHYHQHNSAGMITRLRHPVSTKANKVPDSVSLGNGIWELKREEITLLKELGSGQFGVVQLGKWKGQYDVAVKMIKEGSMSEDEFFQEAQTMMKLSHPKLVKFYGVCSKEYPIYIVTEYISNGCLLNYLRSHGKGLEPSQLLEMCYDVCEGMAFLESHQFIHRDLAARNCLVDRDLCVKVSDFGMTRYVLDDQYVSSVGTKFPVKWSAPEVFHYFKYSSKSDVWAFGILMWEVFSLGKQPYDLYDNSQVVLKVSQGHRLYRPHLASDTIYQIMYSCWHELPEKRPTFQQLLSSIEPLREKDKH
Sequence of Rhodopsin kinase GRK7 (Homo sapiens) (Q8WTQ7 whole entry, the tested form may be a part): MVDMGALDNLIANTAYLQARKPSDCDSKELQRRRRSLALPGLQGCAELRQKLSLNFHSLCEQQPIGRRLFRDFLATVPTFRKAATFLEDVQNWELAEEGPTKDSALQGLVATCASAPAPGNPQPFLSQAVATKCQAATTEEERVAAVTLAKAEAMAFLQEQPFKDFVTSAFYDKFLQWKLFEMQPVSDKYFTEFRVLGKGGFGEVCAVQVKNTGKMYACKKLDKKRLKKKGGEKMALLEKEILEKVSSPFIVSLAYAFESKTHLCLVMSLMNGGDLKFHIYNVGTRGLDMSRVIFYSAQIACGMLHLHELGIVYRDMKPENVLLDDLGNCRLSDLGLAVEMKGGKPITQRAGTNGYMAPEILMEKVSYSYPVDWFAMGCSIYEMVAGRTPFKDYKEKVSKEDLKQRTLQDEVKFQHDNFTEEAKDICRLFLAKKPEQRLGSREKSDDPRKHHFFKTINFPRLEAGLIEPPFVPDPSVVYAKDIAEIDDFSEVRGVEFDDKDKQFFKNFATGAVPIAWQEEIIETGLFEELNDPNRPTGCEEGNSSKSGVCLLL

For the molecule `COc1cc(N2CCC(N3CCN(C)CC3)CC2)ccc1Nc1ncc2c(n1)N(C)c1ccccc1C(=O)N2C`, the inhibition came to 97% in experiment [1]; 100% in [2]; 98% in experiment [3]; 100% in experiment [4]; 100% in experiment [5]; 87% in experiment [7]. Besides, the inhibition in [8] stood at 81%; in experiment [9] it was 91%; in experiment [10], 95%; in experiment [11] it was 100%; in experiment [12], 14%; in experiment [13], 94%. Moreover, the inhibition in experiment [14] worked out at 47%; in experiment [15], 100%; in experiment [16], 100%; in [17] it was 100%; in [18], 99%; in [19] it was 100%. Further, the inhibition was 89% in [20]; 100% in [21]; 100% in experiment [22]; 89% in experiment [23]; 79% in experiment [24]; 90% in experiment [25]. The molecule further yielded an inhibition in experiment [26] of 59%. The molecule also showed a residual activity in experiment [6] of 80%.

Consider `COc1cc(C(=O)N2CCC(N3CCN(C)CC3)CC2)ccc1Nc1ncc2c(n1)N(C1CCCC1)c1ccccc1C(=O)N2C`, for which the inhibition in experiment [27] amounted to 0.2%.

With `CCOc1cc(C(=O)N2CCC(N3CCN(C)CC3)CC2)ccc1Nc1ncc2c(n1)N(C1CCCC1)c1ccccc1C(=O)N2C`, the inhibition entry in experiment [28] and in experiment [29] was “inactive” throughout.
